Laboratory results published in ChEMBL document CHEMBL1155708, “Isoaurostatin, a novel topoisomerase inhibitor produced by Thermomonospora alba” (J Nat Prod, 2001).

Columns and labels:
[1] = target: Telomerase reverse transcriptase (Homo sapiens, UniProt O14746); test: Inhibition of telomerase from human COLO201 cell
DNA topoisomerase = target: T1, DNA topoisomerase (Bos taurus, UniProt A0JN73); test: Inhibition calf thymus gland topoisomerase 1 assessed as conversion of supercoiled pBR322 DNA to relaxed form
T1 sequence (A0JN73 whole entry): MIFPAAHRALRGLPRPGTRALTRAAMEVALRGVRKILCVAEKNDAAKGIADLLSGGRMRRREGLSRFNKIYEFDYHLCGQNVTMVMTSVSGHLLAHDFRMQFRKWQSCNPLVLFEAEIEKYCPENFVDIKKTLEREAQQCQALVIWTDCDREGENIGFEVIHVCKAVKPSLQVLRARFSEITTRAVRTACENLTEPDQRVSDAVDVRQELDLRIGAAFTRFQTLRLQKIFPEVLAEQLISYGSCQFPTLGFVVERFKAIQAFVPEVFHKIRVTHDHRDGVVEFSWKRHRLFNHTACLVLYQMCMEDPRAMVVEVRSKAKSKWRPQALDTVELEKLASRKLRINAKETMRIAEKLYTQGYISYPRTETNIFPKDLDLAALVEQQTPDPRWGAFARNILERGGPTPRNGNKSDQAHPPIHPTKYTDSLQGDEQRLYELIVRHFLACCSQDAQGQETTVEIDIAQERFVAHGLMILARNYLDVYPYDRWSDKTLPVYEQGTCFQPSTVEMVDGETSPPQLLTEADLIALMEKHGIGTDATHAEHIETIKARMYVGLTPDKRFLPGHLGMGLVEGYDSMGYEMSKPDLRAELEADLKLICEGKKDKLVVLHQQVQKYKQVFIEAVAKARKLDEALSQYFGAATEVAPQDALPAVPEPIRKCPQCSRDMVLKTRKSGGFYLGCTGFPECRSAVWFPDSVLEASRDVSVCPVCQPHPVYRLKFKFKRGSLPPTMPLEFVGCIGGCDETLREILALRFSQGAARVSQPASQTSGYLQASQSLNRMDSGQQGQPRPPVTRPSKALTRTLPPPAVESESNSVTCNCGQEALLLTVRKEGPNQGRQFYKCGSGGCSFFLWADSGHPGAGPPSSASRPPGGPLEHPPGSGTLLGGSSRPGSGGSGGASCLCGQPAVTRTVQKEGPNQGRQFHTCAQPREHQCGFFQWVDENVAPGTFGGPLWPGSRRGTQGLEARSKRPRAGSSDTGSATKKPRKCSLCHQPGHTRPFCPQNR

DNA topoisomerase 1 = target: T2, DNA topoisomerase 1 (Mus musculus, UniProt Q04750); test: Inhibition topoisomerase 1 in mouse NIH/3T3 cells assessed as conversion of supercoiled pBR322 DNA to relaxed form; format: cell-based, NIH3T3
T2 sequence (Q04750 whole entry): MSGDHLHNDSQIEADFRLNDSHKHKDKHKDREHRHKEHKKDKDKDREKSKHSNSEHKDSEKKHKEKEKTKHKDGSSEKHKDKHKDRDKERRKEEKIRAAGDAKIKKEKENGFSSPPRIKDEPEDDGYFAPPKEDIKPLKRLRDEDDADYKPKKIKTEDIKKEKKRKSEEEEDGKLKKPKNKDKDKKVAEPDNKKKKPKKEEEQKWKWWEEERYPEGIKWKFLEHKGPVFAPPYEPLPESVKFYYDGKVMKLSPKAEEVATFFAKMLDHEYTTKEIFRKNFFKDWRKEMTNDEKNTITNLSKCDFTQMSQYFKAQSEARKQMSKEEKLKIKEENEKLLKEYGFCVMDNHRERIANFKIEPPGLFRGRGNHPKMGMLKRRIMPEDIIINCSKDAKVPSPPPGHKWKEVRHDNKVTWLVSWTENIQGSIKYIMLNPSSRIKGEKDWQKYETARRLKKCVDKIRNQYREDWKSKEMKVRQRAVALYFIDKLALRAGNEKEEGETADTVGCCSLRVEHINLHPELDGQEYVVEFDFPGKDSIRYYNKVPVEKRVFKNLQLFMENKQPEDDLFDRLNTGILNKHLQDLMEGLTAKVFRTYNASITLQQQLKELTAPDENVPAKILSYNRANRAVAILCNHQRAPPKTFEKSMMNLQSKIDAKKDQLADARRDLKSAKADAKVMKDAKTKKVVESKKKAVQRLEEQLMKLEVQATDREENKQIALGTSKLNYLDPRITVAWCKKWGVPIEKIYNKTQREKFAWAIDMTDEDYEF
Summary of the method: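 Enzyme source: Vero or NIH3T3 cells cultured 5 days, washed in PBS and pelleted (1 × 10^6 cells). Lysed 30 min on ice in 200 µL buffer (10 mM Tris-HCl pH 7.5, MgCl2, EGTA, AEBSF, β-mercaptoethanol, 0.5% CHAPS, 10% glycerin); the cleared supernatant relaxed supercoiled pBR322. Gel densitometry; IC50 is the amount halving activity.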

DNA ligase = target: T3, DNA ligase (Enterobacteria phage T4, UniProt P00970); test: Inhibition of T4 ligase from bacteriophage infected Escherichia coli assessed as ligation of supercoiled pBR322 DNA; set-up: species or system Tequatrovirus T4
T3 sequence (P00970 whole entry): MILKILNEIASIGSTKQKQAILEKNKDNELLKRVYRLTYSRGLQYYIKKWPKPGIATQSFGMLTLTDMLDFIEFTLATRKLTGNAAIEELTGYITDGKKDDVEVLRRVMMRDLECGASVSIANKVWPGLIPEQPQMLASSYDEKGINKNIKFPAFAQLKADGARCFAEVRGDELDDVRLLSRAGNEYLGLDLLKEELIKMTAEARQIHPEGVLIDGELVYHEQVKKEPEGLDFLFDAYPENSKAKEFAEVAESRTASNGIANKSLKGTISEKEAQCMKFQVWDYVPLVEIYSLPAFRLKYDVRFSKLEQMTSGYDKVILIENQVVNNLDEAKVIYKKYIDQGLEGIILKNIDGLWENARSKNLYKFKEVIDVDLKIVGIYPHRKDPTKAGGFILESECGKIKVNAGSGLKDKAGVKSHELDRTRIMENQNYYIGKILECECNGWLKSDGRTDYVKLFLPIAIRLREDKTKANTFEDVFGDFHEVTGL

[2] = Inhibition of Arthrobacter luteus AluI assessed as undigested supercoiled pBR322 DNA concentration; set-up: species or system Cellulosimicrobium cellulans
Summary of the method: (§1)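 Restriction enzyme or nuclease activity followed as the remaining undigested supercoiled pBR322 DNA (or RNA) after reaction.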

[3] = target: T4, Type II restriction enzyme PstI (Providencia stuartii, UniProt P00640); test: Inhibition of Providencia stuartii Pst 1 assessed as undigested supercoiled pBR322 DNA concentration; summary of the method: as §1
T4 sequence (P00640 whole entry): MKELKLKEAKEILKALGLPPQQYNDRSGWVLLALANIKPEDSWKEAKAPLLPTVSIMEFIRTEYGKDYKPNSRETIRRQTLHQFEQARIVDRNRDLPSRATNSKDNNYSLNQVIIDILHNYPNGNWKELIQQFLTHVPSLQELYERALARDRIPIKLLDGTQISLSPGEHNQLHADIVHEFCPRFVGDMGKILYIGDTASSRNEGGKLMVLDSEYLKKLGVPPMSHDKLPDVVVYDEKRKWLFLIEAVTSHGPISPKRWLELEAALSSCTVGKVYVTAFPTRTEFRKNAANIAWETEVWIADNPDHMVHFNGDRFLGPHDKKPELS

Chain of Telomerase reverse transcriptase (O14746 whole entry): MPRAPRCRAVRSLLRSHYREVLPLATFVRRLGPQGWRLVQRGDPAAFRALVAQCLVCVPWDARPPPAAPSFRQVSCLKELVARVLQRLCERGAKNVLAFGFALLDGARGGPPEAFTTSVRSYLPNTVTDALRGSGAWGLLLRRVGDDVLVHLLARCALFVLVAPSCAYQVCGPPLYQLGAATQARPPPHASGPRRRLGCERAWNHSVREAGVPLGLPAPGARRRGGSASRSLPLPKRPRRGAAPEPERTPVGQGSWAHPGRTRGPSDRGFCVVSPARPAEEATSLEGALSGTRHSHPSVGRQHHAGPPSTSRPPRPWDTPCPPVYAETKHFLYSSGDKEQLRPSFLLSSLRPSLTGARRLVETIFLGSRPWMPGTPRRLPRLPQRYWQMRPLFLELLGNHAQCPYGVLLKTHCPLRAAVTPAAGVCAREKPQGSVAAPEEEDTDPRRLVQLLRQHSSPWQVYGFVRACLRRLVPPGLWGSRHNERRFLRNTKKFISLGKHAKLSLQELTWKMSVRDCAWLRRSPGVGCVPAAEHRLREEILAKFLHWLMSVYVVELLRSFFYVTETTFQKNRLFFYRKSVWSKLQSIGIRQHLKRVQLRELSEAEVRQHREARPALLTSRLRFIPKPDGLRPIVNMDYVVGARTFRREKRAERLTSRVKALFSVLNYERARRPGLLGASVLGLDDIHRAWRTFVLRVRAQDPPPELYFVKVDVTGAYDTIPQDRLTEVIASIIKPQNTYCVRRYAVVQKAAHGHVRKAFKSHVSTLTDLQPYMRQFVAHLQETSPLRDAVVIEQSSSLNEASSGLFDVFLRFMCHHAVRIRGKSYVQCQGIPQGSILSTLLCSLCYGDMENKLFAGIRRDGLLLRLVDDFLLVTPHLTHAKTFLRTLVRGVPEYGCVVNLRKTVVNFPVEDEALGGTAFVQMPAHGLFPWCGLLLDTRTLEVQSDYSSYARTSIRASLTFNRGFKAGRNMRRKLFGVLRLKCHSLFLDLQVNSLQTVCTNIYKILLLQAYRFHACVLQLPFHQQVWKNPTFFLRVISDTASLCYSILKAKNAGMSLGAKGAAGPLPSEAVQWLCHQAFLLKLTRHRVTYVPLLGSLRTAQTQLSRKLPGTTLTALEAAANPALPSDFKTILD

For `CC[C@@]1(O)C(=O)OCc2c1cc1n(c2=O)Cc2cc3ccccc3nc2-1` [CAMPTOTHECIN], the IC50 [1] was over 300 µM, the IC50 (DNA topoisomerase) was 17 µM and the IC50 (DNA topoisomerase 1) was 12 µM. The IC50 (DNA ligase) was over 300 µM, the IC50 [2] was over 300 µM and the IC50 [3] was over 300 µM.
`COc1cccc2c1C(=O)c1c(O)c3c(c(O)c1C2=O)C[C@@](O)(C(=O)CO)C[C@@H]3O[C@H]1C[C@H](N)[C@H](O)[C@H](C)O1` [DOXORUBICIN] gave an IC50 [1] of 73 µM, an IC50 (DNA topoisomerase) of over 200 µM and an IC50 (DNA topoisomerase 1) of over 200 µM. For the same molecule, the IC50 (DNA ligase) was over 200 µM, the IC50 [2] was 24 µM and the IC50 [3] was over 200 µM.
For `O=C1Oc2cc(O)ccc2/C1=C\c1ccc(O)cc1` [ISOAUROSTATIN], the IC50 [1] was over 400 µM, the IC50 (DNA topoisomerase) was 307 µM and the IC50 (DNA topoisomerase 1) was over 400 µM. The IC50 (DNA ligase) was over 400 µM, the IC50 [2] was over 400 µM and the IC50 [3] was over 400 µM.
For `C=C1NC(=O)C(C)C(CCC(C)C(=O)/C=C/C(C)=C/CC(C)CCCCCCC)OC(=O)[C@H](CC(OS(=O)(=O)O)C(N)=O)NC(=O)[C@@H](C)CNC1=O` (some centres undefined) [TOPOSTATIN], the IC50 [1] was over 250 µM, the IC50 (DNA topoisomerase) was 17 µM and the IC50 (DNA topoisomerase 1) was 47 µM. The IC50 (DNA ligase) was over 250 µM, the IC50 [2] was over 250 µM and the IC50 [3] was 19 µM.
